# Test results from ChEMBL document CHEMBL4411261, “Down-Regulation of the Androgen Receptor by G-Quadruplex Ligands Sensitizes Castration-Resistant Prostate Cancer Cells to Enzalutamide” (J Med Chem, 2018).
# Activity calls are given as the source filed them. The rule behind the calls is not given here.
# Assays:
# Quadruplex DNA [1] = assay: Stabilization of AR G-quadruplex oligonucleotide in human LNCAP cells assessed as reduction in AR-FL protein level by immunoblotting assay; type: cell-based
# Procedure, shortened: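 Lysate proteins immunoblotted. Vinculin or β-actin used as loading control, peroxidase-linked secondary antibodies, ECL chemiluminescent detection, autoradiography, densitometric scan. Untreated cells received DMSO.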
# LNCaP = assay: Cytotoxicity against human LNCAP cells expressing androgen receptor T877A point mutant assessed as reduction in cell viability after 48 hrs by MTS assay; type: functional, cell-based
# Procedure, shortened: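 Cells kept in RPMI-1640 with 10% fetal calf serum, 37 °C, 5% CO2. Seeded, after 24 h treated with 0.0001, 0.001, 0.01, 0.1, 1 and 10 μM compound (DMSO stocks freshly diluted in medium) for 48 h. MTS added 4 h, absorbance 490 nm; IC50 from curves of % viability inhibition versus DMSO-treated cells against log concentration.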
# PC-3 = assay: Effect on JUN mRNA expression in human PC3 cells at IC50 after 48 hrs by RT-PCR analysis; type: functional, cell-based
# Procedure, shortened: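 Transcripts quantified by TaqMan real-time PCR with RNaseP as normalizer; relative quantity versus untreated cells by the 2−ΔΔCt method. Panel genes measured with a 92-gene cancer-mechanism TaqMan array.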
# Quadruplex DNA [2] = assay: Stabilization of AR G-quadruplex oligonucleotide in human PC3 cells assessed as down-regulation of ITGB3 mRNA expression at IC50 after 48 hrs by RT-PCR analysis; type: cell-based
# Procedure, shortened: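 PC-3 cells (RPMI-1640, 10% fetal calf serum) exposed at an equitoxic concentration. Expression of 92 cancer-mechanism genes measured on TaqMan Arrays. Change versus untreated cells computed by 2−ΔΔCt, with RNaseP as normalizer.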
# Quadruplex DNA [3] = assay: Stabilization of AR G-quadruplex oligonucleotide in human LNCAP cells assessed as reduction in AR mRNA expression at IC50 after 48 hrs by RT-PCR analysis; type: cell-based
# Procedure, shortened: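 Cells grown in RPMI-1640 with 10% fetal calf serum, 37 °C, 5% CO2, treated at an equitoxic concentration. Transcripts quantified by TaqMan real-time RT-PCR, normalized to RNaseP, expressed as relative quantity versus untreated cells (calibrator) by the 2−ΔΔCt method.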
smiles,measurement,setting,value
CN(C)CCCn1c(=O)c2ccc3c(=O)n(CCCN(C)C)c(=O)c4c5[nH]c6ccccc6[nH]c5c(c1=O)c2c34.Cl.Cl,Activity,Quadruplex DNA [1],Active
same,IC50,LNCaP,140 nM
same,Activity,PC-3,inactive
same,Activity,Quadruplex DNA [2],Active
same,Activity,Quadruplex DNA [3],Active
